In ChEMBL document CHEMBL1122814, “Selective thromboxane synthetase inhibitors. 1. 1-[(Aryloxy)alkyl]-1H-imidazoles” (J Med Chem, 1985):
pIC50: −log10 of the molar value.

These compounds were tested against T1, 11-beta-hydroxylase (Cytochrome P450 11B1, mitochondrial) (Rattus norvegicus, UniProt P15393) (assay: Inhibition of rat adrenal 11-beta-hydroxylase at 10e-5 M). Conditions: rat adrenal 11-beta-hydroxylase (adrenal enzyme preparation).
T1 sequence (P15393 whole entry): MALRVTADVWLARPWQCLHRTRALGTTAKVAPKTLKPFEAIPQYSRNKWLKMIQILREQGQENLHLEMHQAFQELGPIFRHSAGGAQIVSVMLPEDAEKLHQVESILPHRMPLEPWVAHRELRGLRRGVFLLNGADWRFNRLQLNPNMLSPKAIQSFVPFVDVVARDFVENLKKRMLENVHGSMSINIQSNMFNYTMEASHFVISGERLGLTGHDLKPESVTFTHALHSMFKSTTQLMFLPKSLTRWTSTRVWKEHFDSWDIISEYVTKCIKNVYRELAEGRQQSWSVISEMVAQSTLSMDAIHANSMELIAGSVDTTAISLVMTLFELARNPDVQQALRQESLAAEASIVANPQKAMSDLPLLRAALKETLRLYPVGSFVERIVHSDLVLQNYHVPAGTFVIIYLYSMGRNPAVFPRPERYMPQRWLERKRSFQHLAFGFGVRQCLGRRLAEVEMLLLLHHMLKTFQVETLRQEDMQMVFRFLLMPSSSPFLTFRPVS
Summary of the method: (§1)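 Washed adrenal mitochondria from three male Charles River rats, used within 30 min. Incubated at 37 °C, pH 7.4 (HEPES/sucrose/MgCl2/KH2PO4/malate) with 50 μM [14C]-11-deoxycorticosterone and test drug, 5-min preincubation then 10 min with mitochondria. Extracted into CH2Cl2. Substrate and corticosterone separated by silica TLC and counted by scintillation.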

Row | inhibition at 0.0001 M [%] | Compound
1 | 72 | c1ccc(OCCn2ccnc2)cc1

Each compound was assayed against T2, Thromboxane-A synthase (Homo sapiens, UniProt P24557) (assay: Inhibitory activity against thromboxane A2 synthetase). Conditions: not given.
T2 sequence (P24557 whole entry): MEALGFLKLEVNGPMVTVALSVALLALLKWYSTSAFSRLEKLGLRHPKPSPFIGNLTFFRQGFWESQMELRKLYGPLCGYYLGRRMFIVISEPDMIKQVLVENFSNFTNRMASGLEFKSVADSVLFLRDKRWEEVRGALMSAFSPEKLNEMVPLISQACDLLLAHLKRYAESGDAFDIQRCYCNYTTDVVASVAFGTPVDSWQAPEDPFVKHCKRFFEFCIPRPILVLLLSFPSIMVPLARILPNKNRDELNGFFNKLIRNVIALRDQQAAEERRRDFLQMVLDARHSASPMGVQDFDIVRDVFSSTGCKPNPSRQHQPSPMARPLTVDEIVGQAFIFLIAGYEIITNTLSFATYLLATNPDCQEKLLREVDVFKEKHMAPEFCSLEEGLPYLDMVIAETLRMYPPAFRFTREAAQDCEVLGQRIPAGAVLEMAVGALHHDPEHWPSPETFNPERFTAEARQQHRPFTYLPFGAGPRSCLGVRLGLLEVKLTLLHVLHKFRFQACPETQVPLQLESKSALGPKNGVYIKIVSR
Summary of the method: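 Human platelet microsomes, cyclooxygenase inactivated with 30 μM indomethacin (30 min, 0 °C). Compound preincubated 2 min on ice, pH 7.8 phosphate. Then 1 min on ice with freshly made PGH2 (from 0.1 mM arachidonic acid and ram seminal vesicle microsomes). Stopped with EtOH. TxB2 measured by RIA in triplicate; dose-response curves over several concentrations.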

Row | pIC50 | Compound
2 | < 4.30 | O=[N+]([O-])c1ccc(OCCn2ccnc2)cc1
3 | 6.28 | O=C(O)c1cccc(OCCn2ccnc2)c1
4 | 5.96 | CN(C)C(=O)c1ccc(OCCn2ccnc2)cc1
5 | 6.07 | NC(=O)COc1ccc(OCCn2ccnc2)cc1
6 | 5.40 | CC(=O)Nc1ccc(OCCn2ccnc2)cc1
7 | 6.07 | CNC(=O)c1ccc(OCCn2ccnc2)cc1
8 | 5.70 | CCOC(=O)Cc1ccccc1OCCn1ccnc1
9 | 6.74 | O=C(NC(=O)c1ccc(OCCn2ccnc2)cc1)c1ccccc1
10 | 7.49 | O=C(O)Cc1ccc(OCCn2ccnc2)cc1
11 | 7.57 | O=C(O)c1ccc(OCCCn2ccnc2)cc1
12 | < 4.30 | NS(=O)(=O)c1ccc(OCCn2ccnc2)cc1
13 | 5.46 | N#Cc1cccc(OCCn2ccnc2)c1
14 | 7.02 | O=C(O)COc1ccc(OCCn2ccnc2)cc1
15 | 4.89 | N#Cc1ccc(OCCn2ccnc2)cc1
16 | 6.20 | CC(=O)NC(=O)c1ccc(OCCn2ccnc2)cc1
17 | < 4.00 | COc1ccc2c(c1)c(CC(=O)O)c(C)n2C(=O)c1ccc(Cl)cc1 [INDOMETHACIN]
18 | 5.54 | CCOC(=O)Cc1ccc(OCCn2ccnc2)cc1
19 | < 4.30 | Nc1ccc(OCCn2ccnc2)cc1
20 | 7.82 | CC(C)c1[nH]c2ccccc2c1Cn1ccnc1
21 | 7.25 | NC(=O)c1ccc(OCCn2ccnc2)cc1
22 | 7.82 | c1cn(CCOc2ccc(-c3nnn[nH]3)cc2)cn1
23 | 5.36 | CCOC(=O)c1ccccc1OCCn1ccnc1
24 | 4.66 | NC(=O)c1ccccc1OCCn1ccnc1
25 | 6.18 | c1ccc(OCCn2ccnc2)cc1
26 | < 5.00 | O=C(O)c1ccccc1OCCn1ccnc1
27 | 5.52 | CCOC(=O)c1ccc(OCCCn2ccnc2)cc1
28 | 5.74 | NC(=O)Cc1ccc(OCCn2ccnc2)cc1
29 | 6.08 | NC(=O)Nc1ccc(OCCn2ccnc2)cc1
30 | < 5.00 | O=C(O)Cc1ccccc1OCCn1ccnc1
31 | 6.21 | CCOC(=O)COc1ccc(OCCn2ccnc2)cc1

Row | Compound | pIC50
32 | c1c[nH]cn1 [IMIDAZOLE] | 3.17

What follows are compounds tested against T3, Cytochrome P450 11B1, mitochondrial (Rattus norvegicus, UniProt P15393) (assay: Inhibition of rat adrenal 11-beta-hydroxylase). Conditions: not given.
T3 sequence (P15393 whole entry): T1 sequence (P15393 whole entry)
Summary of the method: as §1

Row | pIC50 | Compound
33 | < 4.00 | O=C(O)c1cccc(OCCn2ccnc2)c1
34 | < 4.00 | NC(=O)COc1ccc(OCCn2ccnc2)cc1
35 | < 4.00 | O=C(O)COc1ccc(OCCn2ccnc2)cc1
36 | 5.70 | CC(C)c1[nH]c2ccccc2c1Cn1ccnc1
37 | 5.00 | NC(=O)c1ccc(OCCn2ccnc2)cc1
38 | < 4.00 | O=C(O)c1ccc(OCCn2ccnc2)cc1 [DAZOXIBEN]
